According to the M2OR odorant receptor database:

Assays:
Settings in all cases: stereoisomer not certain
OR4M1 H277N V279L L284H = test system: OR4M1 H277N V279L L284H
Method in brief: (§1)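 Whether a receptor–molecule pair is responsive (active) rests on the original authors' judgment that its measured signal was statistically different from baseline. Pairs without that judgment are non-responsive (inactive). Sources used varied assay methods, commonly transient luciferase assays in mammalian cell lines.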

OR4M2 (Homo sapiens) = OR4M2 (Homo sapiens) (UniProt Q8NGB6)
OR4M2 (Homo sapiens), sequence (Q8NGB6 whole entry): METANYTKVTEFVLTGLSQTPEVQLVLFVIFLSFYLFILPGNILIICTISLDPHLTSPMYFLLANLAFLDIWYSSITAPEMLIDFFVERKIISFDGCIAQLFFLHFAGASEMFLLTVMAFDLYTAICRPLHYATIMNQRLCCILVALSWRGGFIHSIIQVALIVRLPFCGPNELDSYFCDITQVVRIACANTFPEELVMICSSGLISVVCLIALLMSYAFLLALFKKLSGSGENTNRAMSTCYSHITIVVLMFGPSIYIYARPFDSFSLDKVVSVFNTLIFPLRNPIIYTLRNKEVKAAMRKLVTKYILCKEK
Method in brief: as §1

OR4N2 (Homo sapiens) = OR4N2 (Homo sapiens) (UniProt Q8NGD1)
OR4N2 (Homo sapiens), sequence (Q8NGD1 whole entry): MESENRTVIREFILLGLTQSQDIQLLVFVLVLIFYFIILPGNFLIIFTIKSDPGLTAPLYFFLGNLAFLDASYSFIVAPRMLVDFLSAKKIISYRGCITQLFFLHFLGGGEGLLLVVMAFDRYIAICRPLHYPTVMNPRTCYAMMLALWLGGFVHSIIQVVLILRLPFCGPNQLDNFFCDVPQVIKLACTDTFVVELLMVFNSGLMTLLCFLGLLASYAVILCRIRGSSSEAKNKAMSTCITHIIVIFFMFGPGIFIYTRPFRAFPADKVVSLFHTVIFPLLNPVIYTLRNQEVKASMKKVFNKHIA
Method in brief: as §1

OR4N2 A57V I76T = test system: OR4N2 A57V I76T
Method in brief: as §1

OR4N2 R260C F279L R290H = test system: OR4N2 R260C F279L R290H
Method in brief: as §1

OR4N2 = test system: OR4N2
OR4N2, sequence (as listed by the source): as the sequence (Q8NGD1 whole entry) above, with I76T counted along it
Method in brief: as §1

OR4N4 (Homo sapiens) = OR4N4 (Homo sapiens) (UniProt Q8N0Y3)
OR4N4 (Homo sapiens), sequence (Q8N0Y3 whole entry): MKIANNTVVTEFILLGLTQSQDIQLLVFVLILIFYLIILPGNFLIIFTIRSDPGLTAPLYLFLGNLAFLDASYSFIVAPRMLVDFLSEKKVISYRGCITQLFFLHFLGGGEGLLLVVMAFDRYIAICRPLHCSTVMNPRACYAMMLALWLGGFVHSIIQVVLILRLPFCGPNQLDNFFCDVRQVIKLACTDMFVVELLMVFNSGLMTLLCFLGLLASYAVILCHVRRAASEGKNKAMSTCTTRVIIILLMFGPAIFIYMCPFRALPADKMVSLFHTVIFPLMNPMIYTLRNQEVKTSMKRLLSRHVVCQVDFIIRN
Method in brief: as §1

OR4N5 (Homo sapiens) = OR4N5 (Homo sapiens) (UniProt Q8IXE1)
OR4N5 (Homo sapiens), sequence (Q8IXE1 whole entry): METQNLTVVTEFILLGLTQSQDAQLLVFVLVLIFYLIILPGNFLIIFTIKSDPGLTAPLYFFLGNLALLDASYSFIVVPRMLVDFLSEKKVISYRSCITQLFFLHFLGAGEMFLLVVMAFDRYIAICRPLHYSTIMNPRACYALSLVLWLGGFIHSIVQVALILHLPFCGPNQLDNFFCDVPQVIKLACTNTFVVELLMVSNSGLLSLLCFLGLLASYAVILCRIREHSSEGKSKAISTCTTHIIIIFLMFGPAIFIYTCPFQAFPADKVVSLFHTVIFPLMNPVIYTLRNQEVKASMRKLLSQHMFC
Method in brief: as §1

OR4M2B (Homo sapiens) = OR4M2B (Homo sapiens) (UniProt A0A0X1KG70)
OR4M2B (Homo sapiens), sequence (A0A0X1KG70 whole entry): as the sequence (Q8NGB6 whole entry) above, with G96E, F225L, M239V, R284H counted along it
Method in brief: as §1

OR4N4C (Homo sapiens) = OR4N4C (Homo sapiens) (UniProt A0A096LPK9)
OR4N4C (Homo sapiens), sequence (A0A096LPK9 whole entry): as the sequence (Q8N0Y3 whole entry) above, with M259I counted along it
Method in brief: as §1

Measured: odorant receptor agonist call;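 also: active if original authors judged signal statistically different from baseline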

C=CCOC(=O)Cc1ccccc1
inactive: OR4M1 H277N V279L L284H | OR4M2 (Homo sapiens) | OR4N2 (Homo sapiens) | OR4N2 A57V I76T | OR4N2 R260C F279L R290H | OR4N2 | OR4N4 (Homo sapiens) | OR4N5 (Homo sapiens)

Cc1c([N+](=O)[O-])c(C)c([N+](=O)[O-])c(C(C)(C)C)c1[N+](=O)[O-]
inactive: OR4M2 (Homo sapiens) | OR4M2B (Homo sapiens) | OR4N2 (Homo sapiens) | OR4N4 (Homo sapiens) | OR4N4C (Homo sapiens) | OR4N5 (Homo sapiens)
